Source: ChEMBL document CHEMBL1148024, “Novel inhibitors of fatty acid amide hydrolase” (Bioorg Med Chem Lett, 2007)
Activity calls are given as the source filed them. No cut-off for these calls is given here.

How the values were obtained:
[1] = molecular target: T1, Fatty-acid amide hydrolase 1 (Homo sapiens, UniProt O00519); assay: Inhibition of human FAAH expressed in H4 cells; assay type: cell-based
T1 sequence (O00519 whole entry): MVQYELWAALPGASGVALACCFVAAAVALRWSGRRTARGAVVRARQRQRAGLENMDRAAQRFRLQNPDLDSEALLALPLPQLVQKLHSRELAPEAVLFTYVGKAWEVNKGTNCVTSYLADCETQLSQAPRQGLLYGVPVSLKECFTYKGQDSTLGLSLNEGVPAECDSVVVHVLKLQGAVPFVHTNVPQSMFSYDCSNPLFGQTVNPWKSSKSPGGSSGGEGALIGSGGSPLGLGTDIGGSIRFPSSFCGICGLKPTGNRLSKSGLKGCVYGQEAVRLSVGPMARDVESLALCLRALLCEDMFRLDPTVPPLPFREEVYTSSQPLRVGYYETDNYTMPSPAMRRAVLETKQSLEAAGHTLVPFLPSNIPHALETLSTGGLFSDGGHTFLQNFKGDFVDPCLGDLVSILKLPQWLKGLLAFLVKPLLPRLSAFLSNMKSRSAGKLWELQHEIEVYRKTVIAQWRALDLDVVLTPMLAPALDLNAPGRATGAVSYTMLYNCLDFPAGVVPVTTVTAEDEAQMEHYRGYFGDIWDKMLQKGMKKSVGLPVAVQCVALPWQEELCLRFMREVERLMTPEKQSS
Outline: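 Enzyme source: crude membrane homogenates from H4 cells transfected with human FAAH. Activity measured by a modified Omeir et al. method. IC50 taken from a four-parameter logistic fit of dose–response curves.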

Rattus norvegicus [2] = assay: Antinociceptive effect in rat at 10 mg/kg, iv by thermal escape test; assay type: functional, organism-based; parameters: dose 10 mg/kg
Outline: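 Rats were dosed iv with test compound at 0.1, 1 and 10 mg/kg, 15 min before exogenous anandamide (1 mg/kg, iv). Antinociception was read in the Hargreaves thermal escape test from 3 to 30 min after anandamide.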

Rattus norvegicus [3] = assay: Antinociceptive effect in rat persistent pain model assessed as suppression of formalin-induced paw flinches at 20 mg/kg, iv relative to control; assay type: functional, organism-based; parameters: dose 20 mg/kg
Rattus norvegicus [4] = assay: Antinociceptive effect in rat persistent pain model assessed as suppression of formalin-induced paw flinches at 20 mg/kg, iv in presence of SR-141716A; assay type: functional, organism-based; parameters: dose 20 mg/kg
Outline: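 CB1 antagonist SR141716A was given ip at 3 or 10 mg/kg at -30 min. Test compound (20 mg/kg) followed iv via jugular catheter at -15 min, then subcutaneous paw formalin at 0 min. Paw-flinch frequency was scored in Phase I (acute) and Phase II (persistent). Groups were compared with vehicle by Dunnett's test.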

Rattus norvegicus [5] = assay: Effect on neuropathic pain in rat chung model assessed as reversal of tactile allodynia at 20 mg/kg, iv; assay type: functional, organism-based; parameters: dose 20 mg/kg
[6] = molecular target: T2, Cytosolic phospholipase A2 (Homo sapiens, UniProt P47712); assay: Inhibition of cPLA2 activity
T2 sequence (P47712 whole entry): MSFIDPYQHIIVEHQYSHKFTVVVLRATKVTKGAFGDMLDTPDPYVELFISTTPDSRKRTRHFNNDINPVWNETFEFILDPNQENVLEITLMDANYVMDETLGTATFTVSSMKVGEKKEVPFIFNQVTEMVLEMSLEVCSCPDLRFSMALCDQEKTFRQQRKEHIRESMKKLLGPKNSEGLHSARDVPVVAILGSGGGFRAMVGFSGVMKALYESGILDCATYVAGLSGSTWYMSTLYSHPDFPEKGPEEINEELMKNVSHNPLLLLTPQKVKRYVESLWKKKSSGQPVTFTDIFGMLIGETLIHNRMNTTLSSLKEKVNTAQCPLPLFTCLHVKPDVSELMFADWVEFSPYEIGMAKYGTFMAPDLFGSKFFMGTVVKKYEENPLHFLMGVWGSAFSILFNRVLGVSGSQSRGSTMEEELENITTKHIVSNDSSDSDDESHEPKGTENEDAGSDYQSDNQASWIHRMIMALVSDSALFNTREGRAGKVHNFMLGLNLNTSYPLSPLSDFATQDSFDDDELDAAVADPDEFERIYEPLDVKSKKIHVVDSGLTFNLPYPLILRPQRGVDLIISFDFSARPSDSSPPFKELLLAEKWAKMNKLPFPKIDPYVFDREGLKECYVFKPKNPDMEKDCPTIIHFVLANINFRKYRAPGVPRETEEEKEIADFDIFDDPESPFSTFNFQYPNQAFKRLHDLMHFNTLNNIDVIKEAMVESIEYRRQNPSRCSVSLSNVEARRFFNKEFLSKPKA

Cannabinoid receptor 1 = Cannabinoid receptor 1 (Homo sapiens, UniProt P21554); assay: Displacement of [3H]CP-55940 from CB1 receptor expressed in HEK cells; assay type: cell-based, HEK293
Cannabinoid receptor 2 = Cannabinoid receptor 2 (Homo sapiens, UniProt P34972); assay: Displacement of [3H]CP-55940 from CB2 receptor expressed in CHO cells; assay type: cell-based
Cannabinoid receptor 2, sequence (P34972 whole entry): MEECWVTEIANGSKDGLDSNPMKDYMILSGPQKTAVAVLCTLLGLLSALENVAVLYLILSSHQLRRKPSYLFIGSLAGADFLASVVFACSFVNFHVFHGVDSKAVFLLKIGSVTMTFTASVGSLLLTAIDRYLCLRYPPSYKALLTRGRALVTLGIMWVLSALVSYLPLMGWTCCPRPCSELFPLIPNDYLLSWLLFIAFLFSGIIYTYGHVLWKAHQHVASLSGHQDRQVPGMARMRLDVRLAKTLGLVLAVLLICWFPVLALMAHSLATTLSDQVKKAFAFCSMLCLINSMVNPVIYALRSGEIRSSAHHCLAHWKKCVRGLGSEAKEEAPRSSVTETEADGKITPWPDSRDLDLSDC

Cannabinoid receptor 1, sequence (P21554 whole entry): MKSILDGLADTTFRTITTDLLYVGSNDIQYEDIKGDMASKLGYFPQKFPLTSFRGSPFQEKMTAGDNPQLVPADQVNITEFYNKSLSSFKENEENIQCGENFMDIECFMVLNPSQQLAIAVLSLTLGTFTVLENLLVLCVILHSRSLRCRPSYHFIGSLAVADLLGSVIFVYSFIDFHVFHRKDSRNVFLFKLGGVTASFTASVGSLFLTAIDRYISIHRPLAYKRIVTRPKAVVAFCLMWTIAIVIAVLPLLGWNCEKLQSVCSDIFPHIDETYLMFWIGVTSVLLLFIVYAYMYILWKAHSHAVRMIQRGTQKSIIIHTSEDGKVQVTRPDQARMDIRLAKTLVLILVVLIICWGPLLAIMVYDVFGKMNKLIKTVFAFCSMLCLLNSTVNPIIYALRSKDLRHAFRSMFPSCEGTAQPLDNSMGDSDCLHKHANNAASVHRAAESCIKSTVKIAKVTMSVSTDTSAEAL

Row | Compound | IC50 [1] [nM] | further results
1 | Cc1nc(-c2ccc(F)cc2)c(-c2ccc(F)cc2)n1CCCCCCNC(=O)Oc1ccccc1F | 10 | –
2 | CCCCC/C=C\C/C=C\C/C=C\C/C=C\CCCC(=O)NCCO | – | Activity (Rattus norvegicus [2]): inactive
3 | Cc1nc(-c2ccccc2)c(-c2ccccc2)n1CCCCCCNC(=O)Oc1ccccc1F | 2 | Activity (Rattus norvegicus [2]): inactive; Activity (Rattus norvegicus [3]): Active; Activity (Rattus norvegicus [4]): inactive; Activity (Rattus norvegicus [5]): Active; Ki [6]: 15000 nM; Ki (Cannabinoid receptor 1): 23000 nM; Ki (Cannabinoid receptor 2): 28000 nM
4 | CCC(CCCCCn1c(C)nc(-c2ccccc2)c1-c1ccccc1)NC(=O)Oc1ccccc1F (centres undefined) | 30 | –
5 | Cc1nc(-c2ccccc2)c(-c2ccccc2)n1CCCCCC(NC(=O)Oc1ccccc1F)C(C)C (centres undefined) | 250 | –
6 | CCCN(CCCCCCn1c(C)nc(-c2ccccc2)c1-c1ccccc1)C(=O)Oc1ccccc1F | > 100000 | –
7 | Cc1nc(-c2ccccc2)c(-c2ccccc2)n1CCCCCC(NC(=O)Oc1ccccc1F)c1ccccc1 (centres undefined) | 110 | –
8 | CCOC(=O)CCCCCCn1c(CC)nc(-c2ccccc2)c1-c1ccccc1 | 11 | –
9 | CNC(=O)NCCCCCCn1c(C)nc(-c2ccccc2)c1-c1ccccc1 | > 10000 | –
10 | Cc1nc(-c2ccc(F)cc2)c(-c2ccc(F)cc2)n1CCCCCCNC(=O)Oc1c(F)cccc1F | 24 | –
11 | CNC(=O)CCCCCCn1c(C)nc(-c2ccccc2)c1-c1ccccc1 | 1700 | –
12 | Cc1nc(-c2ccccc2)c(-c2ccccc2)n1CCCCCC(C)NC(=O)Oc1ccccc1F (centres undefined) | 4.2 | –
13 | CCOC(=O)CCCCCCn1c(C)nc(-c2ccc(F)cc2)c1-c1ccc(F)cc1 | 64 | –
14 | Cc1nc(-c2ccccc2)c(-c2ccccc2)n1CCCCCCNC(=O)Oc1ccccc1 | 5.3 | –

Now from value to molecule, other results behind:

Row | IC50 [1] [nM] | Compound | further results
15 | 64 | CCOC(=O)CCCOc1ccc(-n2cnc(-c3ccccc3)c2-c2ccccc2)cc1 | –
16 | 10000 | Cc1nc(-c2ccccc2)c(-c2ccccc2)n1CCCCCCNC(=O)Nc1ccccc1 | –
17 | > 100000 | CCN(CCCCCCn1c(C)nc(-c2ccccc2)c1-c1ccccc1)C(=O)Oc1ccccc1F | –
18 | 9900 | CCOC(=O)CC(CC)CCCCCn1c(C)nc(-c2ccccc2)c1-c1ccccc1 (centres undefined) | –
19 | 130 | CCOC(=O)CC(C)CCCCCn1c(C)nc(-c2ccccc2)c1-c1ccccc1 (centres undefined) | –
20 | 6500 | COC(=O)COc1cccc(-n2cnc(-c3ccccc3)c2-c2ccccc2)c1 | –
21 | > 10000 | CCOC(=O)CCCCOc1ccc(-n2cnc(-c3ccccc3)c2-c2ccccc2)cc1 | –
22 | 31 | CCc1nc(-c2ccccc2)c(-c2ccccc2)n1CCCCCCCC(=O)OC | –
23 | 670 | COC(=O)COc1ccc(-n2cnc(-c3ccccc3)c2-c2ccccc2)cc1 | –
24 | 32 | CCOC(=O)CCCCCn1c(CC)nc(-c2ccccc2)c1-c1ccccc1 | –
25 | 970 | Cc1nc(-c2ccccc2)c(-c2ccccc2)n1CCCCCCC(=O)N(C)C | –
26 | 91 | CCOC(=O)CCCOc1cccc(-n2cnc(-c3ccccc3)c2-c2ccccc2)c1 | –
27 | > 100000 | CCOC(=O)CC(CCCCCn1c(C)nc(-c2ccccc2)c1-c1ccccc1)C(C)C (centres undefined) | –
